Rows were chosen to be rich in hits. Some 3.7% of all compounds tested hit in one or more screens of this group.
KCNQ1 inh = inhibitors of human KCNQ1 potassium channel; CHO-K1 KCNQ1, FluxOR thallium flux fluorescence; active compounds read high; B-score at 10 µM; 1.3% of 310,000 active;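 active = compounds whose thallium flux B-score, printed positive for inhibition, exceeds three library SD while starting fluorescence stays within three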;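 also: channel opened by potassium depolarization with thallium stimulus after 20 min compound exposure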
KCNQ1 pot = potentiates or activates the human KCNQ1 potassium channel; CHO-K1 KCNQ1, thallium flux FluxOR fluorescence; active compounds read high; B-score at 10 µM; 0.35% of 310,000 active;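 active = fluorescence ratio B-score, a plate-corrected score, at least three library SD, with initial intensity B-score within 5 SD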
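Doses: Single concentration per compound, DMSO matched to controls | Test system: KCNQ1-transfected CHO-K1 cells | Timing: 90 min dye loading and 20 min compound exposure, both at room temperature | Measured by: Kinetic FluxOR thallium fluorescence, 10-s 1-Hz baseline, 110-s post-stimulus read | Medium: Assay buffer with matched DMSO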
KCNK3 block = human KCNK3 channel inhibition, primary screen | CHO-KCNK3 thallium flux, FluxOR fluorescence; active compounds read low | 0.84% of 340,000 active | AID 602410 | B-score at 10 µM | O14649;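 active = B-score under library mean minus 4 SD, starting fluorescence ratio at most library mean plus 5 SD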;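 also: more negative B-score means stronger inhibition of thallium flux through KCNK3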
KCNK9 block = blocks the human KCNK9 two-pore domain potassium channel. HEK293 KCNK9, FluxOR thallium flux fluorescence; active compounds read low. Q9NPC2. B-score at 10 µM. 1.2% of 310,000 active;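 active = ratio B-score over 3 SD below the library mean, with starting fluorescence within 5 SD of its mean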;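 also: negative B-score means less thallium flux so channel inhibition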
hERG protect = hERG (human) protection from proarrhythmic block | CHO-hERG, FluxOR thallium flux, dofetilide IC70 present | activation (rescue from dofetilide block), less the hit threshold, % at 10 µM | 0.51% of 310,000 active | AID 1511;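 active = activation above the mean of controls blocked by dofetilide plus 5 SD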;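 also: thallium influx through hERG after potassium depolarization seen as dye fluorescence rise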
Kir21 inh = Kir2.1 (mouse) channel inhibition; HEK293-Kir2.1, FluxOR thallium flux fluorescence; active compounds read low; B-score at 10 µM; 0.85% of 310,000 active; AID 1672;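 active = fluorescence ratio B-score at or below minus 3 SD of library scores, with starting-brightness B-score within 2 SD, cut at about -4.2 in these data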;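 also: channel flux triggered by added potassium and thallium sulfate stimulus; B-score of peak minus minimum fluorescence over baseline after thallium stimulus; more negative B-score means stronger Kir2.1 block with less thallium influx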
Target sequence (P35561 whole entry, looked up): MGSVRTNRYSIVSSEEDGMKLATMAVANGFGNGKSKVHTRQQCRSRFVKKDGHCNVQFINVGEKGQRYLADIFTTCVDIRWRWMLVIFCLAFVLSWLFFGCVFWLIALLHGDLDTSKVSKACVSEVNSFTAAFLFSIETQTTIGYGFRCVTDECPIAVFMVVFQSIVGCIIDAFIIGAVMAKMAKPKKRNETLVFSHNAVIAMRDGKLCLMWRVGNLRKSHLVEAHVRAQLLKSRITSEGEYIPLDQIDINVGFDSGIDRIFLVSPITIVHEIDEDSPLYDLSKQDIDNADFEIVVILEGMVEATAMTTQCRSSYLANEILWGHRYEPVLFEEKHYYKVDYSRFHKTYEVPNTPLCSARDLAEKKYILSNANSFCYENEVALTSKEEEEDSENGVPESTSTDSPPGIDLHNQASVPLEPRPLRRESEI
KCNK9 inh conf = confirmation of human KCNK9 potassium channel inhibitors | shares compounds with KCNK9 block | HEK293 KCNK9 cells, FluxOR thallium flux fluorescence | inhibition, % at 10 µM | 43% of 4,900 active;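 active = thallium signal inhibited by more than 5 SD of the compound-free buffer control wells, on both duplicate plates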
Kir2-1 spec = selectivity of KCNK9 modulators against mouse Kir2.1; shares compounds with KCNK9 block; 4% of 4,900 active; Kir2.1 cells, FluxOR thallium flux fluorescence; inhibition, % at 10 µM;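 active = thallium signal drop more than 5 SD beyond the mean of the no-compound control wells, seen in both duplicate plates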;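 also: signal is fluorescence rise after thallium addition divided by baseline fluorescence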
KCNK9 uninduced = second counter-screen for KCNK9 modulators: effect in non-induced cells; AID 492997; shares compounds with KCNK9 block; 40% of 4,900 active; non-induced KCNK9-HEK293, FluxOR thallium flux; inhibition, % at 10 µM;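 active = thallium signal drop beyond 5 SD of the untreated control mean, on both duplicate plates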
Of the large screens only hits and unclear results are named; the others gave an inactive call (follow-up assays come after a bar, where shown).

Cc1ccc(C(C)C)c(OC(=O)/C=C/c2ccccc2)c1	none | KCNK9 inh conf inactive | Kir2-1 spec inactive | KCNK9 uninduced inactive
Cc1ccc(Cl)cc1N1CCN(S(=O)(=O)c2cccc(S(=O)(=O)N3CCCC3)c2)CC1	KCNK3 block -11, KCNK9 block -10 | KCNK9 inh conf 49% | Kir2-1 spec inactive | KCNK9 uninduced 32%
Cc1ccc2nc(NCC(=O)NN)nc(-c3ccccc3)c2c1	none | KCNK9 inh conf inactive | Kir2-1 spec inactive | KCNK9 uninduced inactive
Cc1c(C(=O)c2ccccc2)oc2ccc3ccccc3c12	KCNK9 block -11.4 | KCNK9 inh conf 56.5% | Kir2-1 spec inactive | KCNK9 uninduced 39.5%
Cc1ccc(NNC(=O)c2cc(C(C)(C)C)nn2Cc2ccccc2)cc1	none
CCCN(CCC)c1ccc(CC(=O)NC(C)Cc2ccccc2)cc1 (stereo unspecified)	none | KCNK9 inh conf inactive | Kir2-1 spec inactive | KCNK9 uninduced inactive
CCN(CC)c1ccc(/C=N/N2CCN(Cc3ccc(C)cc3C)CC2)c(O)c1	none | KCNK9 inh conf inactive | Kir2-1 spec inactive | KCNK9 uninduced inactive
O=S(=O)(Nc1ccon1)c1ccc(Br)cc1	none
Cc1ccc(SCCN2CCC(NC(=O)OCc3ccccc3)CCC2=O)cc1 (stereo unspecified)	none | KCNK9 inh conf inactive | Kir2-1 spec inactive | KCNK9 uninduced inactive
Cc1ccc2c(CC(=O)NCC3(N4CCOCC4)CCCCC3)coc2c1C	none (no result: KCNQ1 inh, KCNQ1 pot, KCNK9 block, hERG protect, Kir21 inh)
NCCSc1c(-c2ccccc2)[nH]c2ccccc12	none
CN(C)CCn1c(=O)n(-c2ccc(F)cc2)c(=O)c2c3c(sc21)CCCCC3	none
Cc1ccc(COc2cccc3c2CCN(Cc2ccc(F)cc2)C3=O)cc1	KCNK9 block -10 | KCNK9 inh conf 74% | Kir2-1 spec inactive | KCNK9 uninduced 41%
Cc1ccccc1Nc1nnc(SCc2cc([N+](=O)[O-])cc3c2OCOC3)s1	KCNK9 block -8.9 | KCNK9 inh conf inactive | Kir2-1 spec inactive | KCNK9 uninduced inactive
CCOc1ccccc1NC(=O)c1ccccc1NC(=O)c1ccco1	none
Cc1ccccc1C(=O)NC(=S)N(C)C1CCCCC1	none
O=C(COC(=O)c1ccc(F)cc1F)Nc1ccc2[nH]c(=O)[nH]c2c1	none
Cc1cccc(NC(=S)NNC(=O)c2csc3c2CCCC3)c1	none
CN(CC(=O)NCCc1ccc(S(N)(=O)=O)cc1)S(=O)(=O)c1ccc(Br)s1	none
CNC[C@H](Cc1ccccc1)NC[C@@H](Cc1cccc2ccccc12)NCCc1ccc(C)cc1	KCNQ1 inh 11, KCNK9 block -9.5, Kir21 inh -10 | KCNK9 inh conf 70% | Kir2-1 spec 76% | KCNK9 uninduced 58%
Cc1cccc(C(=O)NC(=S)NC(C)c2ccccc2)c1 (stereo unspecified)	none | KCNK9 inh conf inactive | Kir2-1 spec inactive | KCNK9 uninduced inactive
COc1ccc(/C=N/NC(=O)c2nc(-c3ccccc3)cc(-c3ccccc3)n2)cc1O	KCNK9 block -11 | KCNK9 inh conf 68% | Kir2-1 spec inactive | KCNK9 uninduced inactive
COc1ccc(CN2CCC(CO)(Cc3ccccc3C(F)(F)F)CC2)c(F)c1	none | KCNK9 inh conf inactive | Kir2-1 spec inactive | KCNK9 uninduced inactive
COc1ccc(N2CCN(C(=O)CC34CC5CC(CC(C5)C3)C4)CC2)c([N+](=O)[O-])c1	KCNK9 block -12.3 | KCNK9 inh conf 66.5% | Kir2-1 spec inactive | KCNK9 uninduced inactive
Cc1cccc(C(=O)O/N=C/c2c(Cl)n(C)c3ccccc23)c1	KCNK9 block -12 | KCNK9 inh conf 48% | Kir2-1 spec inactive | KCNK9 uninduced 34%
O=C(CCN1CCOCC1)NNC(=O)c1ccc([N+](=O)[O-])cc1[N+](=O)[O-]	none (no result: KCNQ1 inh, KCNQ1 pot, KCNK9 block, hERG protect, Kir21 inh)
O=C(OCC(=O)N1CCCCCC1)c1ccc(Cl)c(S(=O)(=O)N2CCCC2)c1	none | KCNK9 inh conf inactive | Kir2-1 spec inactive | KCNK9 uninduced inactive
CCCn1c(=O)c(C(=O)Nc2ncccc2C)c(O)c2ccccc21	none
Cc1ccc2oc(C(=O)N(C)Cc3ccc(C)o3)c(C)c2c1	none | KCNK9 inh conf inactive | Kir2-1 spec inactive | KCNK9 uninduced 25%
N#CC(c1ccccc1)c1ccc(C(=O)c2ccc(F)cc2)cc1 (stereo unspecified)	KCNK9 block -9.8 | KCNK9 inh conf 54% | Kir2-1 spec inactive | KCNK9 uninduced 36%
N#C/C(=C/c1ccc(N2CCCCCC2)o1)c1cccc(F)c1	KCNQ1 inh 9, KCNK3 block -13, KCNK9 block -15 | KCNK9 inh conf 74% | Kir2-1 spec inactive | KCNK9 uninduced 71%
COc1ccccc1C(C(=O)NC1CCCC1)N(C(=O)c1csnn1)C1CC1 (stereo unspecified)	none
c1ccc(OCc2noc(CN3CC[C@@H]4CCCC[C@H]4C3)n2)cc1	none
O=C(C[C@H]1C/C=C\CC[C@H](Cc2ccc(F)cc2)C(=O)OC[C@H]2CCCN2C1=O)NCCO	none (no result: KCNQ1 inh, KCNQ1 pot, KCNK9 block, hERG protect, Kir21 inh)
O=C(NCc1cccc(Cl)c1)c1cccnc1	none
O=C(c1ccc(Cl)c(S(=O)(=O)N2CCCCCC2)c1)N1CCN(c2ccccn2)CC1	none | KCNK9 inh conf inactive | Kir2-1 spec inactive | KCNK9 uninduced inactive
CCn1cc(C(=O)N2CCCC(C(=O)c3ccc4ccccc4c3)C2)cn1 (stereo unspecified)	none | KCNK9 inh conf inactive | Kir2-1 spec inactive | KCNK9 uninduced inactive
O=C(c1ccc2c(=O)n3c(nc2c1)CCCCC3)N1CCN(c2cccc(Cl)c2)CC1	none
C=C(C(=O)c1ccccc1)C(c1ccccc1)C(C)C(=O)c1ccccc1 (stereo unspecified)	KCNK9 block -11.5, Kir21 inh -4.38 | KCNK9 inh conf 73.0% | Kir2-1 spec inactive | KCNK9 uninduced 44.0%
CC(C)CNC(=O)/C=C/C=C/CCCC/C=C/c1ccc2c(c1)OCO2	none (no result: KCNQ1 inh, KCNQ1 pot, KCNK9 block, hERG protect, Kir21 inh)
CCN(CC)S(=O)(=O)c1ccc(C(=O)OCn2c(SC)nnc(C)c2=O)cc1	none
CCCSc1sc(C(=O)OC)c(-c2cccs2)c1C#N	none
CC(=O)c1ccc(OCC(=O)OCc2cc(-c3ccco3)on2)cc1	none (no result: KCNQ1 inh, KCNQ1 pot, KCNK9 block, hERG protect, Kir21 inh)
O=C(CCNc1cc(Cl)cc(Cl)c1)c1cccs1	KCNK9 block -8.7 | KCNK9 inh conf inactive | Kir2-1 spec inactive | KCNK9 uninduced 38%
